The list is not random: actives were taken first. Their share in the collection is about 4.1%.
KCNQ1 inh – human KCNQ1 channel inhibition; P51787; CHO-K1 KCNQ1, FluxOR thallium flux fluorescence; hits give high values; B-score at 10 µM; actives 1.3% (n = 310,000); AID 2642;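 active = compounds whose thallium flux B-score, printed positive for inhibition, exceeds three library SD while starting fluorescence stays within three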;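 also: channel opened by potassium depolarization with thallium stimulus after 20 min compound exposure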
KCNK3 inh – human KCNK3 channel inhibition, primary screen; B-score at 10 µM; CHO-KCNK3 thallium flux, FluxOR fluorescence; hits give low values; actives 0.84% (n = 340,000);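 active = B-score under library mean minus 4 SD, starting fluorescence ratio at most library mean plus 5 SD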;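 also: more negative B-score means stronger inhibition of thallium flux through KCNK3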
KCC2 mod – modulators of human KCC2 chloride dependent transport; KCC2 cells, thallium flux FluoZin-2 fluorescence; B-score of Tl+ flux slope (higher = more flux/activation; lower = inhibition) at 10 µM; actives 2.2% (n = 190,000); AID 1456;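 active = thallium flux slope and its plate-corrected score both differing from the plate sample mean at a set confidence after two filtering rounds, in either direction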;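 also: slope of fluorescence scaled to starting intensity during 10 to 20 s after thallium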
KCNQ1 act – potentiators or activators of human KCNQ1 potassium channel | actives 0.35% (n = 310,000) | B-score at 10 µM | CHO-K1 KCNQ1, thallium flux FluxOR fluorescence; hits give high values;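 active = fluorescence ratio B-score, a plate-corrected score, at least three library SD, with initial intensity B-score within 5 SD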
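Assay system: stable KCNQ1 CHO-K1 line; medium: assay buffer, equal DMSO in all wells; timing: 90 min dye loading and 20 min compound exposure, both at room temperature; technique: kinetic FluxOR thallium fluorescence, 10-s 1-Hz baseline, 110-s post-stimulus read; read-out basis: B score of baseline-normalized fluorescence ratio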
KCNK9 block – human KCNK9 channel inhibition. Q9NPC2. HEK293 KCNK9, FluxOR thallium flux fluorescence; hits give low values. B-score at 10 µM. actives 1.2% (n = 310,000);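 active = ratio B-score over 3 SD below the library mean, with starting fluorescence within 5 SD of its mean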;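 also: negative B-score means less thallium flux so channel inhibition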
hERG rescue – hERG (human) protection from proarrhythmic block; Q12809; CHO-hERG, FluxOR thallium flux, dofetilide IC70 present; activation (rescue from dofetilide block), less the hit threshold, % at 10 µM; actives 0.51% (n = 310,000); AID 1511;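 active = activation above the mean of controls blocked by dofetilide plus 5 SD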;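 also: thallium influx through hERG after potassium depolarization seen as dye fluorescence rise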
Target sequence (Q12809 whole entry, looked up): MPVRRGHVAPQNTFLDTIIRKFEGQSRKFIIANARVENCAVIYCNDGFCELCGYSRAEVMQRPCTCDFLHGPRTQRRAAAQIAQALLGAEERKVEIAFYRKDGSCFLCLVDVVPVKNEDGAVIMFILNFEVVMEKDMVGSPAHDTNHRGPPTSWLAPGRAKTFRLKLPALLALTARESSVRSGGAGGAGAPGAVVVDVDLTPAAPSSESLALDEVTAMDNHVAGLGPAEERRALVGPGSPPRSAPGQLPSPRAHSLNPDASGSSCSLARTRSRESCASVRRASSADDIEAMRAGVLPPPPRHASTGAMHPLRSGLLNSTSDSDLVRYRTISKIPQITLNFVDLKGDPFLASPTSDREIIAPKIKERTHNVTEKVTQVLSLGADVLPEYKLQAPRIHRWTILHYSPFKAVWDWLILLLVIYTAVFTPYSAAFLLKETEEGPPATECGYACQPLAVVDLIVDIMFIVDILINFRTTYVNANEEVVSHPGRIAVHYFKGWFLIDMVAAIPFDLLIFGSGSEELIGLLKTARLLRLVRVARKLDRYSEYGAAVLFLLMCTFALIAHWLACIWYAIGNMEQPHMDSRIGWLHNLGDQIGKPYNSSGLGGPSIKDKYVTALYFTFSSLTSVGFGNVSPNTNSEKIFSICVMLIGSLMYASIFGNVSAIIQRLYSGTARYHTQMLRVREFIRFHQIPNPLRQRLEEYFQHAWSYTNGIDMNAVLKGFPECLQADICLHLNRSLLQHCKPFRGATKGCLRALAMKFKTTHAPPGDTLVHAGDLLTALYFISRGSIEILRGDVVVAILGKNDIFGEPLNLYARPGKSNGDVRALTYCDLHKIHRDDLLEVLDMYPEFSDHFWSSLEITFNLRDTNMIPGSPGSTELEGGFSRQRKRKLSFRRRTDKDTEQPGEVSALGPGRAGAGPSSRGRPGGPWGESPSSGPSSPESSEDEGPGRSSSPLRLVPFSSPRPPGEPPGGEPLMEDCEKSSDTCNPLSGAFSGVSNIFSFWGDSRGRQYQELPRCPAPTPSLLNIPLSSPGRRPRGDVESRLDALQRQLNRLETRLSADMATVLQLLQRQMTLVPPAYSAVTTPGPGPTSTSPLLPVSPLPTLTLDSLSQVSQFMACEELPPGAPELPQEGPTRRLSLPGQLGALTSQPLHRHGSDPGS
Numbers stand for hits; i = inactive; nt = no result shown.

SMILES	KCNQ1 inh	KCNK3 inh	KCC2 mod	KCNQ1 act	KCNK9 block	hERG rescue
CNC(=O)CN(c1cccc2ccccc12)S(C)(=O)=O	i	i	i	i	i	7.0
O=[N+]([O-])c1cc(C=Nc2cccc3c(O)cccc23)ccc1Cl	7	nt	nt	i	i	i
CC(C)(C)n1ncc(Oc2ccc(Oc3cnn(C(C)(C)C)c(=O)c3Cl)cc2)c(Cl)c1=O	nt	nt	i	nt	nt	nt
O=C(CCn1c(=O)c2sccc2n(CC(=O)OCc2ccccc2)c1=O)NCc1ccccc1	i	i	nt	i	i	5.2
CC(C)n1nnnc1SCC(=O)NCc1ccco1	i	i	i	i	i	i
COc1cc(C)nc(N2CCCC(C(=O)Nc3cc(Cl)ccc3OC)C2)n1 (centres undefined)	i	i	i	i	-6.8	i
CCOc1ccc(C=NC23CN4CN(CN(C4)C2)C3)cc1	i	i	i	i	i	12
CC1(C)C2CCC1(C)C(OCC[N+](C)(C)CC(=O)OC1CCCCC1)C2 (centres undefined)	7	i	i	i	i	i
c1ccc(Oc2nc(N3CCOCC3)nc(N3CCOCC3)n2)cc1	i	i	nt	i	i	i
Cc1cc(-c2nnc(SCC(=O)Nc3ccc(C(F)(F)F)cc3)n2C)no1	i	i	i	i	i	6.2
Cc1nn(C(=O)CNC(=O)c2ccccc2)c(C)c1C	i	i	i	i	i	8.0
CN1CCN(C(=O)c2cnn3c(C(F)(F)F)cc(-c4cccs4)nc23)CC1	i	i	i	i	i	i
O=[N+]([O-])c1ccc(NC(=S)NCCc2ccccc2)cc1	6	i	i	i	i	i
Cc1cc(C)c(CN2CCN(Cc3ccc(C)o3)C(CCO)C2)c(-n2cccn2)c1 (centres undefined)	i	i	i	i	i	i
NS(=O)(=O)c1ccc(S(=O)(=O)c2ccccc2)nc1	i	i	nt	i	i	i
CNc1cc(C)c(C#N)c2nc3ccccc3n12	i	i	nt	i	i	i
Cn1c(=O)c(C(=S)NC(=O)C2CC2)c(N)n(Cc2ccccc2)c1=O	i	nt	10	i	i	i
CCCCn1c(SCC(=O)NCc2ccco2)nc2ccccc2c1=O	i	i	9.1	i	i	i
COc1ccccc1NC(=O)Cc1nc(CCl)cs1	i	i	i	i	i	i
CNC(=O)CC(CC(=O)c1ccccc1)c1ccccc1 (centres undefined)	nt	i	nt	nt	nt	nt
Cc1cc(C)cc(C(=O)Nc2ccc(NC(=O)Cc3ccccc3)cc2)c1	i	i	i	i	i	6.2
C[C@H](NC(=O)c1nc[nH]c1C(=O)NCCCCCNC(=O)OC(C)(C)C)C(=O)OCc1ccccc1	i	i	-4.4	i	i	i
COc1ccccc1C(=O)NC(=Nc1nc2ccccc2o1)NC(=O)c1ccccc1OC	i	i	i	i	-16	i
C=CCNC(=S)Nc1nc2c(cc1C(=O)OCC)CCCC2	i	i	63	i	i	i
CCOc1ccc(OCC)c(NC(=O)CN2CCN(c3cc(C)ccc3C)CC2)c1	6	i	nt	i	i	i
SMILES	KCNQ1 inh	KCNK3 inh	KCC2 mod	KCNQ1 act	KCNK9 block	hERG rescue
Cc1cccc(C(C)C)c1NC(=O)CN1C(=O)NC(Cc2ccccc2)C1=O (centres undefined)	i	i	nt	i	i	i
CSc1ccccc1OCc1cc(C(=O)N(C)Cc2cc(C)[nH]n2)no1	i	i	nt	i	i	i
N=c1n(Cc2ccccc2)c2ccccc2n1CC(O)COc1ccccc1 (centres undefined)	i	i	i	i	i	i
O=C(CCCOc1ccccc1)N1CCCc2ccccc21	i	i	i	i	i	i
COc1ccc(/C=C(\NC(=O)c2ccc(Cl)cc2)C(=O)NCC2CCCO2)cc1OC (centres undefined)	i	i	nt	i	i	i
Cc1cccc2cc(CN(CC3CCCO3)C(=O)c3cccs3)c(=O)[nH]c12 (centres undefined)	i	i	nt	i	i	i
O=C(CC(=O)c1ccccc1O)c1ccc(F)cc1	i	i	24	i	i	i
Cc1ccc(/C=N/NC(=O)Cn2nccc2C)o1	i	i	i	i	i	i
O=C1C2C3C=CC(CO)(O3)C2C(=O)N1c1ccc(-c2ccccc2)cc1 (centres undefined)	i	nt	nt	i	i	i

High-throughput results from PubChem.
